Reference: ChEMBL document CHEMBL4219151, “Piperidinyl Ureas Chemically Control Defective in Cullin Neddylation 1 (DCN1)-Mediated Cullin Neddylation” (J Med Chem, 2018)
In brackets after ≈: the same amount, converted by molar mass. Activity calls are given as the source filed them. No cut-off for these calls is given here.

Columns and labels:
[1] = Solubility of the compound at pH 7.4 after 18 hrs by UV-spectroscopy; assay type: physicochemical; conditions: buffer
Outline: (§1)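 Measured in triplicate within at least one experiment; values reported as mean ± standard deviation.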

[2] = Permeability of the compound at 10 uM by PAMPA; assay type: ADME; conditions: for Papp at 10 µM: PAMPA, read-out: permeability; for permeability: pampa, 10 µM; outline: as §1
DCN1-like protein 1 [3] = target: T1, DCN1-like protein 1 (Homo sapiens, UniProt Q96GG9); experiment: Inhibition of human DCN1-mediated cullin neddylation assessed as reduction in transfer of fluorescein-5-maleimide-tagged NEDD8 from N-terminally acetylated human UBE2M to CUL2-CTD measured for 10 sec by pulse-chase assay
BJ = experiment: Growth inhibition of human BJ cells; assay type: cell-based
Outline: (§2)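 In vitro monolayer proliferation assay in BJ cells (normal fibroblasts lacking DCN1 amplification) and HCC95 cells (squamous cell carcinoma line carrying DCN1 amplification). EC50 is reported as mean ± standard deviation from at least one experiment run in triplicate. A ">" value means less than 50% growth inhibition at the highest concentration tested.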

HCC95 = experiment: Growth inhibition of human HCC95 cells; assay type: functional, cell-based; outline: as §2
Homo sapiens = species: Homo sapiens; experiment: Inhibition of human RBX1-catalyzed CUL2(CTD) neddylation assessed as reduction in transfer of N-terminal cys-tagged NEDD8 from UBE2M to CUL2-CTD at 12.5 uM measured up to 6 mins by pulse-chase assay
Outline: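 In vitro pulse-chase monitoring NEDD8 transfer from UBE2M to the CUL2 C-terminal domain, stimulated by DCN1 together with RBX1. The CUL2 domain stands in for cullins 1-5. The assay is a variation of a previously published pulse-chase format, also run against each of the five DCN family members.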

DCN1-like protein 1 [4] = target: T1, DCN1-like protein 1
DCN1-like protein 1 [5] = target: T1, DCN1-like protein 1; experiment: Binding affinity biotinylated human GST-tagged DCN1 by ITC method
[6] = target: DCN1-like protein 2 (Homo sapiens) (UniProt Q6PH85); experiment: Inhibition of human DCN2-mediated cullin neddylation assessed as reduction in transfer of fluorescein-5-maleimide-tagged NEDD8 from N-terminally acetylated human UBE2M to CUL2-CTD at 12.5 and 50 uM measured for 10 sec by pulse-chase assay
[7] = target: T2, DCN1-like protein 3 (Homo sapiens) (UniProt Q8IWE4); experiment: Inhibition of human DCN3-mediated cullin neddylation assessed as reduction in transfer of fluorescein-5-maleimide-tagged NEDD8 from N-terminally acetylated human UBE2M to CUL2-CTD at 50 uM measured for 2 mins by pulse-chase assay
T2 sequence (whole entry): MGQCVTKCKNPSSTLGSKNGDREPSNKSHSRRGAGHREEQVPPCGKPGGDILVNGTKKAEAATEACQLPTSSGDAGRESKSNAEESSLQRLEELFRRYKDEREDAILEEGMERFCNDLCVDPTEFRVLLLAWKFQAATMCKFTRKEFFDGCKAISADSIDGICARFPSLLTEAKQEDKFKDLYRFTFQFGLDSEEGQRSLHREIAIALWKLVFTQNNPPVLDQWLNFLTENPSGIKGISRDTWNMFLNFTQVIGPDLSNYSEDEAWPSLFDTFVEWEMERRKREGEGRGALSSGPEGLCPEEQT

[8] = target: T3, DCN1-like protein 4 (Homo sapiens) (UniProt Q92564); experiment: Inhibition of human DCN4-mediated cullin neddylation assessed as reduction in transfer of fluorescein-5-maleimide-tagged NEDD8 from N-terminally acetylated human UBE2M to CUL2-CTD at 50 uM measured for 1 min by pulse-chase assay
T3 sequence (whole entry): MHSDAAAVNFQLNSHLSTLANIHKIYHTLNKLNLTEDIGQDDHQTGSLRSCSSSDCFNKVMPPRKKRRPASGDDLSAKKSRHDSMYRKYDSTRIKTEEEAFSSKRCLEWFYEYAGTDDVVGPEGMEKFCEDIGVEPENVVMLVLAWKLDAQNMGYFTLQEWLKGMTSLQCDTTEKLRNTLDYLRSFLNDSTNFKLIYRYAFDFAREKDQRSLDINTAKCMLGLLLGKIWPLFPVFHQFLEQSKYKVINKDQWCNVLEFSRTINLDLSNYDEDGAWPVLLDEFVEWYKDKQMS

[9] = target: T4, DCN1-like protein 5 (Homo sapiens) (UniProt Q9BTE7); experiment: Inhibition of human DCN5-mediated cullin neddylation assessed as reduction in transfer of fluorescein-5-maleimide-tagged NEDD8 from N-terminally acetylated human UBE2M to CUL2-CTD at 50 uM measured for 1 min by pulse-chase assay
T4 sequence (whole entry): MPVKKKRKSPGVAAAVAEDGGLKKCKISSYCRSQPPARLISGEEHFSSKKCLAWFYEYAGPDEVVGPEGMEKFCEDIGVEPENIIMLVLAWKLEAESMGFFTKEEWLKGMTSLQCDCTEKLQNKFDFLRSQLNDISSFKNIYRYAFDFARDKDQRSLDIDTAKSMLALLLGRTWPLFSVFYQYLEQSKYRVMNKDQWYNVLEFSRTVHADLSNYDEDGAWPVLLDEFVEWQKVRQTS

[10] = target: NEDD8 activating enzyme (Homo sapiens) (UniProt Q8TBC4+Q13564); experiment: Inhibition of human NAE1-UBA3 E1 activating enzyme assessed as reduction in CUL3 neddylation by measuring inhibition of UBE2M thiol-ester formation at 50 uM up to 60 mins by pulse-chase assay; assay type: protein-complex assay
[11] = target: T2, DCN1-like protein 3 (Homo sapiens); experiment: Inhibition of human DCN3 stimulated N-terminal cys-tagged NEDD8 transfer from UBE2F to CUL2(CTD)-RBX1 at 10 uM measured up to 2 mins by pulse-chase assay

T1 sequence (Q96GG9 whole entry): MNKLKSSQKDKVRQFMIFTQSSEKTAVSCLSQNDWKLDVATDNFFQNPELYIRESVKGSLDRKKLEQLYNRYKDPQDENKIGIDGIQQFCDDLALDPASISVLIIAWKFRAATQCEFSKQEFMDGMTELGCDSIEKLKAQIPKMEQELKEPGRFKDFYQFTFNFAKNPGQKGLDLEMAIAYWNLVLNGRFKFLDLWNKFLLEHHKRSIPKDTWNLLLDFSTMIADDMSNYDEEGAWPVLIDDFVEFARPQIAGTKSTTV
Chain of DCN1-like protein 2 (Homo sapiens) (Q6PH85 whole entry): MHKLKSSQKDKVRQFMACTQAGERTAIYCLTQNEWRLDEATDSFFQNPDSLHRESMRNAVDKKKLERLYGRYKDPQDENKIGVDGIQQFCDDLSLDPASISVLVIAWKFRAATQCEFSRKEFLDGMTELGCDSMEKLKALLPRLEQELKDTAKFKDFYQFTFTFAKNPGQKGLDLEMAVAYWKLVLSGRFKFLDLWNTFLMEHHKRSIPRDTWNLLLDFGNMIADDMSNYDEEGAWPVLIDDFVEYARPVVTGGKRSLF

SMILES | solubility at 18 h [1] | Papp at 10 µM [2] | EC50 (BJ) | EC50 (HCC95) | IC50 (DCN1-like protein 1 [4]) | permeability [2] | also measured
CCCN1CCC(N(Cc2cc(F)cc(C(F)(F)F)c2)C(=O)Nc2cccc(C(F)(F)F)c2)CC1 | 37 µM (≈ 18.7 µg/mL) | > 2200 ×10⁻⁶ cm/s | > 23 µM | 21 µM | 1000 nM | – | EC50 (DCN1-like protein 1 [3]): 180 nM; inhibition (Homo sapiens): inactive
CCCN1CCC(N(Cc2ccc3c(c2)OCO3)C(=O)Nc2cccc(C(F)(F)F)c2)CC1 | 66 µM (≈ 30.6 µg/mL) | > 2200 ×10⁻⁶ cm/s | > 23 µM | > 40 µM | – | – | –
CCCC(C)N1CCC(N(Cc2ccccc2)C(=O)Nc2cccc(C(F)(F)F)c2)CC1 (stereo not given) | 57 µM (≈ 25.5 µg/mL) | – | > 40 µM | 47 µM | 62 nM | 1400 ×10⁻⁶ cm/s | Kd (DCN1-like protein 1 [5]): 140 nM; inhibition [6]: Active; inhibition [7]: inactive; inhibition [8]: inactive; inhibition [9]: inactive; EC50 (DCN1-like protein 1 [3]): 79 nM; inhibition [10]: inactive; inhibition [11]: inactive; inhibition (Homo sapiens): inactive
CC(C)(C)N1CCC(N(Cc2ccc3c(c2)OCO3)C(=O)Nc2cccc(C(F)(F)F)c2)CC1 | 75 µM (≈ 35.8 µg/mL) | > 2200 ×10⁻⁶ cm/s | > 40 µM | > 40 µM | 310 nM | – | EC50 (DCN1-like protein 1 [3]): 370 nM; inhibition (Homo sapiens): inactive
CCCN1CCC(N(Cc2ccccc2)C(=O)Nc2cccc(C(F)(F)F)c2)CC1 | 39 µM (≈ 16.4 µg/mL) | – | > 23 µM | > 40 µM | 820 nM | 1800 ×10⁻⁶ cm/s | Kd (DCN1-like protein 1 [5]): 860 nM; EC50 (DCN1-like protein 1 [3]): 400 nM
CCCN1CCC(N(Cc2ccco2)C(=O)Nc2cccc(C(F)(F)F)c2)CC1 | 69 µM (≈ 28.3 µg/mL) | > 2200 ×10⁻⁶ cm/s | > 23 µM | > 23 µM | 750 nM | – | Kd (DCN1-like protein 1 [5]): 700 nM; EC50 (DCN1-like protein 1 [3]): 570 nM
Cc1ccc(NC(=O)NC2CCN(Cc3ccccc3)CC2)cc1Cl | 2.4 µM (≈ 0.859 µg/mL) | > 2200 ×10⁻⁶ cm/s | – | – | > 67000 nM | – | –
O=C(Nc1cccc(C(F)(F)F)c1)N(Cc1ccccc1)C1CCN(CC2CCCC2)CC1 | 48 µM (≈ 22.1 µg/mL) | 990 ×10⁻⁶ cm/s | – | – | 370 nM | – | –
O=C(Nc1cccc(C(F)(F)F)c1)NC1CCN(Cc2ccc(Cl)cc2)CC1 | 0.8 µM (≈ 0.329 µg/mL) | – | – | – | 25000 nM | 1300 ×10⁻⁶ cm/s | –
CCCN1CCC(N(Cc2cccnc2)C(=O)Nc2cccc(C(F)(F)F)c2)CC1 | < 0.1 µM | – | > 23 µM | > 23 µM | – | 1300 ×10⁻⁶ cm/s | –
O=C(Nc1ccccc1)NC1CCN(Cc2ccccc2)CC1 | 68 µM (≈ 21 µg/mL) | – | – | – | > 67000 nM | 1400 ×10⁻⁶ cm/s | –
O=C(Nc1cccc(C(F)(F)F)c1)NC1CCN(Cc2ccc(F)cc2)CC1 | 19 µM (≈ 7.51 µg/mL) | > 2200 ×10⁻⁶ cm/s | – | – | 14000 nM | – | –
Cc1ccccc1CN1CCC(NC(=O)Nc2cccc(C(F)(F)F)c2)CC1 | 44 µM (≈ 17.2 µg/mL) | – | – | – | 4000 nM | 1200 ×10⁻⁶ cm/s | –
CCCCCN1CCC(N(Cc2ccccc2)C(=O)Nc2cccc(C(F)(F)F)c2)CC1 | 58 µM (≈ 26 µg/mL) | – | – | – | 660 nM | 1400 ×10⁻⁶ cm/s | –
O=C(Nc1cccc(C(F)(F)F)c1)NC1CCN(Cc2ccccc2F)CC1 | 44 µM (≈ 17.4 µg/mL) | – | – | – | 13000 nM | 1500 ×10⁻⁶ cm/s | –
O=C(Nc1cccc(C(F)(F)F)c1)N(Cc1ccccc1)C1CCN(Cc2ccc3c(c2)OCCO3)CC1 | 1 µM (≈ 0.526 µg/mL) | > 2200 ×10⁻⁶ cm/s | – | – | 360 nM | – | –
CCCCN1CCC(N(Cc2ccccc2)C(=O)Nc2cccc(C(F)(F)F)c2)CC1 | 70 µM (≈ 30.3 µg/mL) | > 2200 ×10⁻⁶ cm/s | > 40 µM | > 40 µM | 260 nM | – | Kd (DCN1-like protein 1 [5]): 700 nM; EC50 (DCN1-like protein 1 [3]): 140 nM; inhibition [10]: inactive; inhibition [11]: inactive; inhibition (Homo sapiens): inactive
O=C(Nc1cccc(C(F)(F)F)c1)N(Cc1ccccc1)C1CCN(CC2CCCCC2)CC1 | 1.2 µM (≈ 0.568 µg/mL) | < 1 ×10⁻⁶ cm/s | – | – | 620 nM | – | –
CCCN1CCC(N(CC(C)C)C(=O)Nc2cccc(C(F)(F)F)c2)CC1 | 96 µM (≈ 37 µg/mL) | – | – | – | 5800 nM | 1900 ×10⁻⁶ cm/s | –
Cn1nccc1-c1cccc(NC(=O)NC2CCN(Cc3ccccc3)CC2)c1 | 78 µM (≈ 30.4 µg/mL) | > 2200 ×10⁻⁶ cm/s | – | – | > 67000 nM | – | –
CCCCN(C(=O)Nc1cccc(C(F)(F)F)c1)C1CCN(CCC)CC1 | 70 µM (≈ 27 µg/mL) | > 2200 ×10⁻⁶ cm/s | – | – | 1400 nM | – | –
O=C(Nc1cccc(C(F)(F)F)c1)N(Cc1ccccc1)C1CCN(CCC(F)(F)F)CC1 | 2.3 µM (≈ 1.09 µg/mL) | 440 ×10⁻⁶ cm/s | – | – | 23000 nM | – | –
CCCN1CCC(N(CC2CCCCC2)C(=O)Nc2cccc(C(F)(F)F)c2)CC1 | 90 µM (≈ 38.3 µg/mL) | > 2200 ×10⁻⁶ cm/s | – | – | 2400 nM | – | –
O=C(Nc1cccc(-n2cccc2)c1)NC1CCN(Cc2ccccc2)CC1 | 1 µM (≈ 0.374 µg/mL) | 930 ×10⁻⁶ cm/s | – | – | > 67000 nM | – | –
CCCS(=O)(=O)N1CCC(N(Cc2ccccc2)C(=O)Nc2cccc(C(F)(F)F)c2)CC1 | 0.5 µM (≈ 0.242 µg/mL) | < 1 ×10⁻⁶ cm/s | – | – | 740 nM | – | –
O=C(Nc1cccc(C(F)(F)F)c1)NC1CCN(Cc2cccc(F)c2)CC1 | 50 µM (≈ 19.8 µg/mL) | > 2200 ×10⁻⁶ cm/s | – | – | 16000 nM | – | –
O=C(Nc1cccc(C(F)(F)F)c1)NC1CCN(Cc2ccccc2)CC1 | 32 µM (≈ 12.1 µg/mL) | 670 ×10⁻⁶ cm/s | > 24 µM | > 32 µM | – | – | –
Cc1cccc(CN2CCC(NC(=O)Nc3cccc(C(F)(F)F)c3)CC2)c1 | 35 µM (≈ 13.7 µg/mL) | > 2200 ×10⁻⁶ cm/s | – | – | 6600 nM | – | –
CCCCN1CCC(N(Cc2ccc3c(c2)OCO3)C(=O)Nc2cccc(C(F)(F)F)c2)CC1 | 71 µM (≈ 33.9 µg/mL) | > 2200 ×10⁻⁶ cm/s | > 40 µM | 46 µM | 360 nM | – | EC50 (DCN1-like protein 1 [3]): 110 nM
O=C(Nc1cccc(C(F)(F)F)c1)NC1CCN(C(=O)c2ccccc2)CC1 | 2.8 µM (≈ 1.1 µg/mL) | 910 ×10⁻⁶ cm/s | – | – | > 67000 nM | – | –
